Measured values taken from ChEMBL document CHEMBL5335802, “Lead Optimization of the 5-Phenylpyrazolopyrimidinone NPD-2975 toward Compounds with Improved Antitrypanosomal Efficacy” (J Med Chem, 2024).
One block for each compound: values may come before it. Activity calls are given as the source filed them. The calls are words filed in the database; no cut-off is given here.

Columns and labels:
Trypanosoma brucei [1] = assay: Antitrypanosomal activity against Trypanosoma brucei Squib 427 trypomastigotes infected in mouse model assessed as reduction in parasite growth in blood at 50 mg/kg,po bid administrated for 5 consecutive days by SL-RNA qPCR assay; type: functional, organism-based
Summary of the method: (§1)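 Surviving mice from the acute infection model (PO b.i.d., 5 days, PEG400) tested by SL-RNA qPCR. Peripheral blood erythrocyte-lysed before RNA extraction. Mice sedated with ketamine/xylazine and perfused; fat, brain and spleen pieces held in RNAlater overnight at 4 °C. Activation 10 min 45 °C, 10 min 95 °C; 40 cycles 95/50/60 °C, 15 s each; melting curve. Eef2 qPCR confirmed RNA extraction.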

Trypanosoma brucei [2] = assay: Antitrypanosomal activity against Trypanosoma brucei Squib 427 trypomastigotes infected in mouse model assessed as reduction in parasitemia at 50 mg/kg,po bid administrated for 5 consecutive days by microscopic analysis; type: functional, organism-based
Summary of the method: (§2)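 Female Swiss mice (15-20 g), three per group, infected IP with 10^4 T. brucei Squib 427 trypomastigotes. Dosing PO b.i.d. for 5 days in PEG400; first dose 30 min before infection. Vehicle and suramin (10 mg/kg IP s.i.d., 5 days) controls. Parasitemia counted microscopically in tail-vein blood drops at several time points up to 63 dpi. Clinical or adverse effects observed.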

[3] = Metabolic stability in human liver microsomes assessed as drug metabolism in phase-I stage; type: ADME, Microsome
[4] = Cytotoxicity against human MRC5 cells incubated for 3 days by resazurin reagent fluorimetric analysis; type: toxicity, cell-based
[5] = Toxicity in mouse infected with Trypanosoma brucei Squib 427 trypomastigotes assessed as animal death at 25 mg/kg,po bid administrated for 5 consecutive days; type: organism-based; conditions: in vivo
Summary of the method: (§3)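 Female Swiss mice (15-20 g), groups of three, infected IP with 10⁴ T. brucei Squib 427 trypomastigotes. Compound given PO b.i.d. for 5 days in PEG400 (formulated at 12.5 and 6.25 mg/mL, up to 100 μL/25 g body weight). First dose 30 min before infection. PEG400 vehicle control group included. Animals observed for clinical or adverse effects and survival; tail-vein parasitemia checked microscopically until 63 dpi.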

Trypanosoma brucei [6] = assay: Antitrypanosomal activity against Trypanosoma brucei Squib 427 trypomastigotes infected in mouse model assessed as reduction in parasitemia at 25 mg/kg,po bid administrated for 5 consecutive days; type: functional, organism-based; summary of the method: as §2
Trypanosoma brucei [7] = assay: Antitrypanosomal activity against Trypanosoma brucei Squib 427 trypomastigotes infected in mouse model assessed as reduction in parasite growth in spleen at 25 mg/kg,po bid administrated for 5 consecutive days by SL-RNA qPCR assay; type: functional, organism-based; summary of the method: as §1
Trypanosoma brucei [8] = assay: Antitrypanosomal activity against Trypanosoma brucei Squib 427 trypomastigotes infected in mouse model assessed as reduction in parasite growth in blood at 25 mg/kg,po bid administrated for 5 consecutive days by SL-RNA qPCR assay; type: functional, organism-based; summary of the method: as §1
Trypanosoma brucei [9] = assay: Antitrypanosomal activity against Trypanosoma brucei Squib 427 trypomastigotes infected in mouse model assessed as reduction in parasite growth in brain at 25 mg/kg,po bid administrated for 5 consecutive days by SL-RNA qPCR assay; type: functional, organism-based; summary of the method: as §1
Trypanosoma brucei [10] = assay: Antitrypanosomal activity against Trypanosoma brucei Squib 427 trypomastigotes infected in mouse model assessed as reduction in parasite growth in brain at 50 mg/kg,po bid administrated for 5 consecutive days by SL-RNA qPCR assay; type: functional, organism-based; summary of the method: as §1
[11] = Metabolic stability in human liver microsomes assessed as parent compound remaining in phase-II metabolism measured after 1 hr; type: ADME, Microsome; conditions: read-out: Stability
[12] = Metabolic stability in mouse liver microsomes assessed as parent compound remaining in phase-II metabolism measured after 1 hr; type: ADME, Microsome; conditions: read-out: Stability
Trypanosoma brucei [13] = assay: Antitrypanosomal activity against Trypanosoma brucei Squib 427 trypomastigotes infected in mouse model assessed as reduction in parasite growth in fat at 25 mg/kg,po bid administrated for 5 consecutive days by SL-RNA qPCR assay; type: functional, organism-based; summary of the method: as §1
[14] = Toxicity in mouse infected with Trypanosoma brucei Squib 427 trypomastigotes assessed as animal death at 50 mg/kg,po bid administrated for 5 consecutive days measured after 60 days; type: organism-based; conditions: in vivo, 1440 h, time 60 day; summary of the method: as §3
[15] = Cytotoxicity against mouse Peritoneal macrophage cell incubated for 3 days by resazurin reagent fluorimetric analysis; type: toxicity, cell-based; conditions: peritoneal macrophages
Trypanosoma brucei [16] = assay: Antitrypanosomal activity against Trypanosoma brucei Squib 427 trypomastigotes infected in mouse model assessed as reduction in parasite growth in spleen at 50 mg/kg,po bid administrated for 5 consecutive days by SL-RNA qPCR assay; type: functional, organism-based; summary of the method: as §1
Trypanosoma brucei [17] = assay: Antitrypanosomal activity against Trypanosoma brucei Squib 427 trypomastigotes infected in mouse model assessed as reduction in parasite growth in fat at 50 mg/kg,po bid administrated for 5 consecutive days by SL-RNA qPCR assay; type: functional, organism-based; summary of the method: as §1
Trypanosoma brucei [18] = assay: Antitrypanosomal activity against Trypanosoma brucei assessed as inhibition of parasite growth incubated for 72 hrs by resazurin reagent fluorimetric analysis; type: functional, organism-based
[19] = Toxicity in mouse infected with Trypanosoma brucei Squib 427 trypomastigotes assessed as animal death at 10 mg/kg,po bid administrated for 5 consecutive days measured after 60 days; type: organism-based; conditions: in vivo, 1440 h, time 60 day
Plasmodium falciparum = assay: Antiplasmodial activity against Plasmodium falciparum assessed as inhibition of parasite growth incubated for 72 hrs by resazurin reagent fluorimetric analysis; type: functional, organism-based

Structure (SMILES): CC(C)(C)c1n[nH]c2c(=O)[nH]c(-c3ccc(F)cc3)nc12
- Activity (Trypanosoma brucei [1]): Active
- Activity (Trypanosoma brucei [2]): Active
- Stability [3]: Stable
- IC50 at 3 days [4]: > 63.1 µM
- Activity [5]: Non-Toxic
- Activity (Trypanosoma brucei [6]): Active
- Activity (Trypanosoma brucei [7]): Active
- Activity (Trypanosoma brucei [8]): Active
- Activity (Trypanosoma brucei [9]): Active
- Activity (Trypanosoma brucei [10]): Active
- remaining at 1 h [11]: 69%
- remaining at 1 h [12]: 69%
- Activity (Trypanosoma brucei [13]): Active
- Activity [14]: Non-Toxic
- IC50 at 3 days [15]: > 63.1 µM
- Activity (Trypanosoma brucei [16]): Active
- Activity (Trypanosoma brucei [17]): Active

Structure (SMILES): CCn1nc(C(C)C)c2nc(-c3ccc(F)cc3)[nH]c(=O)c21
- IC50 at 3 days [4]: > 63.1 µM

- IC50 (Trypanosoma brucei [18]; read-out: pIC50 (converted)): 0.0398 µM
Structure (SMILES): O=c1[nH]c(-c2ccc(F)cc2)nc2c(C3CCCCC3)n[nH]c12
- IC50 at 3 days [4]: > 63.1 µM

Structure (SMILES): CC(C)c1nn(C(C)C)c2c(=O)[nH]c(-c3ccc(F)cc3)nc12
- IC50 at 3 days [4]: > 63.1 µM

- IC50 (Trypanosoma brucei [18]; read-out: IC50): 3.2 µM
- IC50 (Trypanosoma brucei [18]; read-out: pIC50 (converted)): 3.16 µM
Structure (SMILES): COc1ccc(CCn2nc(C(C)C)c3nc(-c4ccc(F)cc4)[nH]c(=O)c32)cc1
- IC50 at 3 days [4]: > 63.1 µM

Structure (SMILES): CCCn1nc(C(C)C)c2nc(-c3ccc(F)cc3)[nH]c(=O)c21
- IC50 at 3 days [4]: > 63.1 µM

- Stability [3]: Stable
- remaining at 1 h [11]: 69%
- remaining at 1 h [12]: 69%
Structure (SMILES): O=c1[nH]c(-c2ccc(F)cc2)nc2c(C3CCCC3)n[nH]c12
- IC50 at 3 days [4]: > 63.1 µM
- IC50 at 3 days [15]: > 63.1 µM

Structure (SMILES): Cc1n[nH]c2c(=O)[nH]c(-c3ccc(F)cc3)nc12
- IC50 at 3 days [4]: > 63.1 µM

Structure (SMILES): CC(C)c1nn(CCO)c2c(=O)[nH]c(-c3ccc(F)cc3)nc12
- IC50 at 3 days [4]: > 63.1 µM

- IC50 (Trypanosoma brucei [18]; read-out: pIC50 (converted)): 0.0501 µM
Structure (SMILES): O=c1[nH]c(-c2ccc(F)cc2)nc2c(-c3ccccc3)n[nH]c12
- IC50 at 3 days [4]: > 63.1 µM

Structure (SMILES): CCc1n[nH]c2c(=O)[nH]c(-c3ccc(F)cc3)nc12
- IC50 at 3 days [4]: > 63.1 µM

Structure (SMILES): O=c1[nH]c(-c2ccc(F)cc2)nc2cn[nH]c12
- IC50 at 3 days [4]: > 63.1 µM

Structure (SMILES): Cc1ccc(C(=O)Nc2ccc(S(=O)(=O)O)c3cc(S(=O)(=O)O)cc(S(=O)(=O)O)c23)cc1NC(=O)c1cccc(NC(=O)Nc2cccc(C(=O)Nc3cc(C(=O)Nc4ccc(S(=O)(=O)O)c5cc(S(=O)(=O)O)cc(S(=O)(=O)O)c45)ccc3C)c2)c1 [SURAMIN]
- Activity [19]: Non-Toxic

- IC50 (Trypanosoma brucei [18]; read-out: pIC50 (converted)): 0.0794 µM
Structure (SMILES): CC(C)c1nn(C)c2c(=O)[nH]c(-c3ccc(F)cc3)nc12
- IC50 at 3 days [4]: > 63.1 µM

Structure (SMILES): CC(C)c1[nH]nc2c(=O)n(C)c(-c3ccc(F)cc3)nc12
- IC50 at 3 days [4]: > 63.1 µM

Structure (SMILES): CC(C)c1n[nH]c2c(=O)[nH]c(Cc3ccccc3)nc12
- IC50 (Plasmodium falciparum): 1.26 µM

Structure (SMILES): CC(C)c1c2nc(-c3ccc(F)cc3)[nH]c(=O)c2nn1C
- IC50 at 3 days [4]: > 63.1 µM

- Stability [3]: Stable
- remaining at 1 h [11]: 69%
- remaining at 1 h [12]: 69%
Structure (SMILES): CC(C)c1n[nH]c2c(=O)[nH]c(-c3ccc(F)cc3)nc12

Structure (SMILES): COCCn1nc(C(C)C)c2nc(-c3ccc(F)cc3)[nH]c(=O)c21
- IC50 at 3 days [4]: > 63.1 µM

Structure (SMILES): CC(C)c1nn(CCC(N)=O)c2c(=O)[nH]c(-c3ccc(F)cc3)nc12
- IC50 at 3 days [4]: > 63.1 µM
